Screening data deposited in PubChem by The Scripps Research Institute Molecular Screening Center.
TDP2 inh: blocks human TDP2 phosphodiesterase activity. O95551. recombinant TDP2, T5PNP hydrolysis, p-nitrophenol absorbance 415 nm. inhibition, % at 12.8 µM. actives 0.34% (n = 370,000);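 active = inhibition above the mean of all tested compounds plus 3 SD, set per campaign, cut at about 25% in these data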;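 also: 0% = DMSO with enzyme and 100% = buffer with substrate but no TDP2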
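System – recombinant human TDP2 · Quantity – TDP2 enzyme at 120 nM final · Doses – single concentration, 12.8 µM nominal, with 1% DMSO · Incubation – 2 h at 37 °C · Measured by – epi absorbance of p-nitrophenol freed from T5PNP by hydrolysis · Read-out – % inhibition relative to enzyme-containing and enzyme-free wells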
HCV core dimer: HCV core protein dimerization inhibition | TR-FRET GST/Flag-core106 dimerization, 1536-well | inhibition, % at 5 µM | actives 0.33% (n = 300,000) | AID 1899;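 active = inhibition above the mean of all tested compounds plus 3 SD, set per screening campaign, cut at about 45% in these data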
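Assay system – GST-tagged and Flag-tagged HCV core protein residues 1-106 · Quantity – core106 proteins, GST 13.5 nM and Flag 17 nM · Benchmarks – unlabelled core106 and no-GST-core106 wells · Read-out basis – percent inhibition of core106 dimerization signal · Detection – time-resolved FRET, ex 340 nm, em 617 and 671 nm · Schedule – 4 h at 22.5 °C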
LEDGF integ inh: blocks HIV-1 LEDGF/p75-dependent DNA integration | TR-FRET IN-LEDGF/p75 DNA integration, Eu/Cy5 | AID 743269 | inhibition, % at 3.7 µM | actives 0.64% (n = 370,000);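 active = inhibition above the screen-wide mean plus 3 SD, cut at about 13% in these data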;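 also: signal is the Cy5 over europium emission ratio at 671 and 618 nm; 0% = plate median of compound wells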
UHRF1 binding: blocks human UHRF1 binding to methylated DNA; UHRF1 binding to methylated oligo, TR-FRET; inhibition, % at 4.4 µM; actives 0.75% (n = 370,000); in the data active = inhibition above about 21%;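 also: UHRF1 SRA domain binding a hemimethylated CpG hairpin DNA probe; 0% = median of test compound wells and 100% = reference inhibitor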
Target sequence (Q96T88 whole entry, looked up, the tested form may be a part): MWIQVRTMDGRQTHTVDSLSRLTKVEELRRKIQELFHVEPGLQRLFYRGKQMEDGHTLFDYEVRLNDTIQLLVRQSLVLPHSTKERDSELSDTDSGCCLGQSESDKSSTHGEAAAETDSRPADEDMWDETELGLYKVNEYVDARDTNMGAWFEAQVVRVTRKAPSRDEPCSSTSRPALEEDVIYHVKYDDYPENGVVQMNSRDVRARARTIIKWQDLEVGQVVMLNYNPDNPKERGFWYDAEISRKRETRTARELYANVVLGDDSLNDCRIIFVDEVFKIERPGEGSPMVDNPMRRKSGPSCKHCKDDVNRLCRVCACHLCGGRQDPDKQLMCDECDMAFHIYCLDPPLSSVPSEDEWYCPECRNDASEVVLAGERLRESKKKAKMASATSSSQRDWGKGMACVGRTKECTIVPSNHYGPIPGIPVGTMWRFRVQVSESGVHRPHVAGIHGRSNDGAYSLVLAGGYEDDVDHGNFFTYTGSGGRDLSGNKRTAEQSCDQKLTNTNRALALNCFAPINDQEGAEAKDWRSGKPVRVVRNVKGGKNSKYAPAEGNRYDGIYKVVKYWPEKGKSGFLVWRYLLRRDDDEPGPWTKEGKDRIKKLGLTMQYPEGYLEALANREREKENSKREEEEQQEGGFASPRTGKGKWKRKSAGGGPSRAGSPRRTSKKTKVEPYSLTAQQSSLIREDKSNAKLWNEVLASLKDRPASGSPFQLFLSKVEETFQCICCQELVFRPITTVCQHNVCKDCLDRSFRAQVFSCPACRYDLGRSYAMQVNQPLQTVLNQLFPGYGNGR
MBD2 inh: blocks human MBD2 binding to methylated DNA; Q9UBB5; TR-FRET, MBD2 binding to methylated oligonucleotide; inhibition, % at 4.4 µM; actives 0.31% (n = 370,000); AID 686964; in the data active = inhibition above about 13%
IN multimer act: counter-screen for LEDGF/p75 integration inhibitors: HIV-1 integrase multimerization activators | actives 17% (n = 2,000) | AID 1053131 | shares compounds with LEDGF integ inh | activation, % at 7.7 µM | TR-FRET HIV-1 integrase multimerization, biochemical; in the data active = activation above about 8.9%
TR-FRET interf: TR-FRET optical interference, LEDGF/p75 integration counter-screen | shares compounds with LEDGF integ inh | TR-FRET optical interference counterscreen, HIV-1 IN multimerization | inhibition, % at 7.7 µM | 2,000 tested, under 10 active | AID 1053135;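 active = inhibition above the mean over all tested compounds plus 3 SD, which no compound reached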;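 also: 0% = integrase with antibodies and DMSO and 100% = antibodies without integrase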
LEDGF integ conf: LEDGF/p75-dependent HIV-1 integration inhibition, confirmation | inhibition, % at 3.7 µM | AID 1053136 | shares compounds with LEDGF integ inh | actives 36% (n = 2,000) | TR-FRET LEDGF/p75-dependent HIV-1 integration, biochemical; in the data active = inhibition above about 14%
The depositor's hits bear a star; / = no result given. An excerpt weighted towards active compounds, which were near 1.8% of everything screened.

SMILES	TDP2 inh	HCV core dimer	LEDGF integ inh	UHRF1 binding	MBD2 inh	IN multimer act	TR-FRET interf	LEDGF integ conf
Clc1ccc(-c2ccc(C=Nc3ccc(N4CCOCC4)cc3)o2)cc1	19	-3	18*	-1	-1	2	-9	7
O=C(CN1C(=O)C2(OCCCO2)c2ccccc21)NCc1ccccc1Cl	3	/	0	1	5	/	/	/
CC1(OC(=O)C2CCCC2)C(=O)C=C2C=C3CCCN3C=C2C1=O (configuration not stated)	/	14	/	/	/	/	/	/
NC1=CC(=O)C(=O)c2ccccc21	15	/	9	-15	-20	/	/	/
Cc1ccc(OCC(=O)Nc2cccc(S(=O)(=O)N3CCCCC3)c2)c([N+](=O)[O-])n1	0	11	5	0	0	/	/	/
CCOC(=O)c1ccc(N2C(=O)c3n[nH]c(-c4ccco4)c3C2c2cccc([N+](=O)[O-])c2)cc1 (configuration not stated)	-13	27	16*	-2	-5	-1	6	10
COc1cc(Cn2c(N)c(C#N)c3nc4ccccc4nc32)cc(OC)c1	-12	3	5	-1	-2	/	/	/
CCC(C(=O)Nc1ccccn1)c1ccccc1 (configuration not stated)	3	-5	14*	-1	7	0	-1	13
O=C(CN1CCCCC1)NNc1nc(-c2ccccc2)c2cc(Br)ccc2n1	3	1	19*	-3	-4	1	-5	-8
O=C1NC(=O)/C(=C\c2ccc(O)cc2O)S1	4	-11	20*	10	2	48*	-243	66*
Nc1nc(-c2ccco2)c(-c2ccco2)s1	3	40	30*	8	2	8.9*	-45	19*
O=C(/C=C/c1ccc(F)cc1)N1CCCN(C(=O)/C=C/c2ccc(F)cc2)CC1	8	-5	25*	6	3	0	1	0
Cc1ccc(Oc2ncccc2C(=O)NCC(=O)O)cc1	-3	-6	17*	0	-6	0	0	0
Cc1noc(/C=C/N(C)C)c1S(=O)(=O)N1CCCC(C(=O)NCc2cccs2)C1 (configuration not stated)	4	20	17*	-1	-3	0	-2	-6
COC(=O)c1sc(-c2ccccc2)cc1NC(=O)C1CC1	-2	13	-4	-3	1	/	/	/
CCCc1nc2ccc(C)cn2c1Cc1ccccc1	0	/	0	21	11	/	/	/
O=c1cc(CSc2nnnn2-c2ccccc2)nc2sccn12	4	4	-2	-1	5	/	/	/
COC(=O)C1CN(C2CCCC2)CCS(=O)(=O)N1Cc1ccc(Cl)cc1 (configuration not stated)	-8	/	-4	1	1	/	/	/
CCCC1CCC2(CCCN2CCOC(=O)Nc2ccccc2)CC1 (configuration not stated)	6	/	-1	-3	2	/	/	/
O=C(NCCNCc1ccc(F)cc1)c1ccco1	7	-3	22*	1	-3	0	-2	-2
COCCN1Cc2cc(C(=O)OC)c3c(c2C1=O)c1cc(OC)ccc1n3C(=O)c1ccccc1	-2	/	1	1	4	/	/	/
CC(C)(C)C(=O)/C=C/Nc1ccccc1O	-10	0	15*	-10	-19	3	-10	1
O=C(COCc1ccncc1)N1CCN(c2ccc(F)cc2Cl)CC1	10	/	3	1	-1	/	/	/
O=c1c2ccccc2n(Cc2ccco2)n1[C@@H](Cc1ccccc1)Cn1cc(-c2ccc(-c3ccccc3)cc2)nn1	-4	/	-1	1	1	/	/	/
O=C1NC2(CCCCCC2)C(=O)N1Cc1ccccc1Cl	1	11	28*	2	6	-1	3	-7
SMILES	TDP2 inh	HCV core dimer	LEDGF integ inh	UHRF1 binding	MBD2 inh	IN multimer act	TR-FRET interf	LEDGF integ conf
COC(=O)C1=C(C)N(Cc2ccccc2C(F)(F)F)C(=NCc2ccccc2)NC1c1cccc(F)c1 (configuration not stated)	-7	/	-1	5	8	/	/	/
O=c1oc2cc(O)c(Cl)cc2c2ccccc12	-5	16	-10	2	1	/	/	/
CC(C)(C)N(Cc1cn(CC2CCCCC2)nn1)S(=O)(=O)c1ccccc1Br	-3	/	0	19	11	/	/	/
CCN(CC)S(=O)(=O)c1ccc(N2CCN(S(=O)(=O)c3ccccc3C#N)CC2)nc1	-16	12	2	3	-2	/	/	/
Cc1cccc(-c2n[nH]c(=S)n2/N=C/C=C/c2ccco2)c1	-7	13	29*	26*	11	2	-12	8
CCC(NC(=O)C1CCCN(c2ncccn2)C1)c1ccccc1 (configuration not stated)	6	/	1	1	2	/	/	/
Fc1ccc(CNc2ncccn2)cc1	4	-7	14*	2	-2	2	-9	-5
CCc1cccc(NC(=O)CCCCCC2NC(=O)NC2C)c1 (configuration not stated)	-11	3	77*	-1	-2	-2	9	92*
Cc1cc(-c2csc(NC(=O)c3ccc(=O)[nH]c3)n2)c(C)n1Cc1ccccc1	-7	55*	17*	1	7	6	-29	26*
CCOC(=O)[C@]12CCCCC/C=C\1N(CCc1ccc(Cl)cc1)C(=O)[C@H]2CC(=O)NCCc1ccccc1OC	3	/	18*	-2	3	0	1	-4
Cc1cc(C2C(C#N)=C(N)OC3=C2C(=O)CCC3)c(C)s1 (configuration not stated)	1	-3	-1	-1	-2	/	/	/
COc1ccccc1OCC(=O)N/N=C/C=C/c1ccc([N+](=O)[O-])o1	-17	22	38*	35*	9	11*	-57	46*
O=C(c1ccc(C#Cc2ccccc2)cc1)N1CCC(O)CC1	9	/	2	-4	2	/	/	/
C/C=C/C=C/C(=O)[C@@H]1[C@@H]([C@]2(C)OC(=O)C(C)=C2O)[C@H]2/C(=C(O)/C=C/C=C/C)C(=O)[C@]1(C)C(=O)C2(C)O (some centres not stated)	9	13	45*	48*	13	5	-23	78*
CCOC1=CC2=C(C(=O)C(Cl)=CC2=O)[C@@H]2CN(S(=O)(=O)c3ccc(C)cc3)[C@@H](c3ccccc3)[C@H]12	8	/	19*	-3	1	7	-33	26*
